According to ChEMBL document CHEMBL1124780, “Phenyl selenones: alkyl transfer by selenium-carbon bond cleavage” (J Med Chem, 1990):

Legend:
[1] = Half-life after NBP alkylation; format: ADME
Procedure, shortened: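 NBP alkylation at 37 °C in aqueous acetone (52.2:47.8, v/v) with 40.6 mM NBP (pseudo-first-order excess), 17.4 mM Tris-HCl pH 7.4, and 0.087 or 0.174 mM alkylating agent. First-order rate constants were taken from plots of log(percent remaining alkylating species) vs time. Adduct was read at 560 nm after triethylamine alkalization.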

[2] = Pseudo first order rate constant of NBP alkylation was determined at 37 degree Centigrade; format: ADME
Procedure, shortened: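 Alkylating agent (0.087 or 0.174 mM) reacted at 37 °C with 4-(4-nitrobenzyl)pyridine (40.6 mM, pseudo-first-order excess). Medium was aqueous acetone (52.2:47.8 v/v) with 17.4 mM Tris-HCl, pH 7.4. k' was taken from plots of log(% remaining alkylating species) vs time.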

[3] = tested on: CCRF-CEM; experiment: In vitro growth inhibition against CCRF-CEM human lymphoblast cells; format: functional, cell-based
Procedure, shortened: (§1)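 Cells were exposed to drug in vitro for 48 h (L1210 murine leukemia; CCRF-CEM human lymphoblast). The value is the drug concentration giving 50% growth inhibition.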

[4] = tested on: L1210; experiment: In vitro growth inhibition against L1210 murine leukemia cells; format: functional, cell-based; settings: Mus musculus; procedure, shortened: as §1
[5] = tested on: A2780; experiment: In vitro cytotoxicity was determined against A2780 human ovarian cell line using NCI screen; format: functional, cell-based
[6] = tested on: A498; experiment: In vitro cytotoxicity was determined against A 498 human renal tumor cell line using NCI screen; format: functional, cell-based
[7] = tested on: CCRF-SB; experiment: In vitro cytotoxicity was determined against CCRF-SB human leukemia cell line using NCI screen; format: functional, cell-based
[8] = species on record: Homo sapiens; experiment: In vitro cytotoxicity was determined against CALU 3 human non-small cell lung carcinoma cell line using BACTEC screen; format: functional
[9] = tested on: CCRF-CEM; experiment: In vitro cytotoxicity was determined against CCRF-CEM human leukemia cell line using NCI screen; format: functional, cell-based
[10] = tested on: COLO 320; experiment: In vitro cytotoxicity was determined against COLO 320 human colon tumor cell line using BACTEC screen; format: functional, cell-based
[11] = tested on: COLO 320; experiment: In vitro cytotoxicity was determined against COLO 320 DM human colon tumor cell line using NCI screen; format: functional, cell-based
[12] = tested on: IGROV-1; experiment: In vitro cytotoxicity was determined against IGROVI human ovarian cell line using NCI screen; format: functional, cell-based
[13] = tested on: HCT-116; experiment: In vitro cytotoxicity was determined against COLO 320 DM,HCT-15, COLO-205, HCT116 HCC 2998, KM20L2, KM12 human colon tumor cell line using NCI screen; format: functional, cell-based
[14] = tested on: NCI-H460; experiment: In vitro cytotoxicity was determined against H460 human non-small cell lung carcinoma cell line using NCI screen; format: functional, cell-based
[15] = tested on: HCT-15; experiment: In vitro cytotoxicity was determined against HCT-15 human colon tumor cell line using NCI screen; format: functional, cell-based
[16] = tested on: HOP-62; experiment: In vitro cytotoxicity was determined against HOP-62 human non-small cell lung carcinoma cell line using NCI screen; format: functional, cell-based
[17] = tested on: HT-29; experiment: In vitro cytotoxicity was determined against HT-29 human colon tumor cell line using BACTEC screen; format: functional, cell-based
[18] = tested on: NCI-H23; experiment: In vitro cytotoxicity was determined against H23 human non-small cell lung carcinoma cell line using NCI screen; format: functional, cell-based
[19] = tested on: HCC 2998; experiment: In vitro cytotoxicity was determined against HCC 2998 human colon tumor cell line using NCI screen; format: functional, cell-based
[20] = tested on: Hs-578T; experiment: In vitro cytotoxicity was determined against Hs 578.T human breast tumor cell line using BACTEC screen; format: functional, cell-based
[21] = tested on: KM-20L2; experiment: In vitro cytotoxicity was determined against KM20L2 human colon tumor cell line using NCI screen; format: functional, cell-based
[22] = tested on: K562; experiment: In vitro cytotoxicity was determined against K-562 human leukemia cell line using NCI screen; format: functional, cell-based
[23] = tested on: M19-MEL; experiment: In vitro cytotoxicity was determined against M19-MEL human melanoma cell line using NCI screen; format: functional, cell-based
[24] = tested on: KM12; experiment: In vitro cytotoxicity was determined against KM12 human colon tumor cell line using NCI screen; format: functional, cell-based
[25] = tested on: LOX IMVI; experiment: In vitro cytotoxicity was determined against LOX human melanoma cell line using NCI screen; format: functional, cell-based
[26] = tested on: Malme-3M; experiment: In vitro cytotoxicity was determined against MALME-3M human melanoma cell line using NCI screen; format: functional, cell-based
[27] = tested on: MCF7; experiment: In vitro cytotoxicity was determined against MCF-7M human breast tumor cell line using BACTEC screen; format: functional, cell-based
[28] = tested on: MOLT-4; experiment: In vitro cytotoxicity was determined against MOLT-4 human leukemia cell line using NCI screen; format: functional, cell-based
[29] = tested on: OVCAR-5; experiment: In vitro cytotoxicity was determined against OVCAR5 human ovarian cell line using NCI screen; format: functional, cell-based
[30] = tested on: OM-1; experiment: In vitro cytotoxicity was determined against OM-1 human colon tumor cell line using BACTEC screen; format: functional, cell-based
[31] = tested on: RPMI-8226; experiment: In vitro cytotoxicity was determined against RPMI 8226 human leukemia cell line using NCI screen; format: functional, cell-based
[32] = tested on: SF-268; experiment: In vitro cytotoxicity was determined against SF-268 human CNS tumor cell line using NCI screen; format: functional, cell-based
[33] = tested on: SNB-19; experiment: In vitro cytotoxicity was determined against SNB19 human CNS tumor cell line using NCI screen; format: functional, cell-based
[34] = tested on: SNB-78; experiment: In vitro cytotoxicity was determined against SNB78 human CNS tumor cell line using NCI screen; format: functional, cell-based
[35] = tested on: SF-539; experiment: In vitro cytotoxicity was determined against SF-539 human CNS tumor cell line using NCI screen; format: functional, cell-based
[36] = tested on: SN12C; experiment: (§2) In vitro cytotoxicity was determined against SN12 KI human renal tumor cell line using NCI screen; format: functional, cell-based
[37] = tested on: SK-MEL-5; experiment: In vitro cytotoxicity was determined against SK-MEL-5 human melanoma cell line using NCI screen; format: functional, cell-based
[38] = species on record: Homo sapiens; experiment: In vitro cytotoxicity was determined against SKLU human non-small cell lung carcinoma cell line using BACTEC screen; format: functional
[39] = tested on: SK-MES-1; experiment: In vitro cytotoxicity was determined against SKMES human non-small cell lung carcinoma cell line using BACTEC screen; format: functional, cell-based
[40] = tested on: SK-MEL-28; experiment: In vitro cytotoxicity was determined against SK-MEL-28 human melanoma cell line using NCI screen; format: functional, cell-based
[41] = tested on: TE-671; experiment: In vitro cytotoxicity was determined against TE671 human CNS tumor cell line using NCI screen; format: functional, cell-based
[42] = tested on: UO-31; experiment: In vitro cytotoxicity was determined against UO-31 human renal tumor cell line using NCI screen; format: functional, cell-based
[43] = tested on: U-251; experiment: In vitro cytotoxicity was determined against U251 human CNS tumor cell line using NCI screen; format: functional, cell-based
[44] = tested on: UACC-257; experiment: In vitro cytotoxicity was determined against UACC-257 human melanoma cell line using NCI screen; format: functional, cell-based
[45] = tested on: UACC-62; experiment: In vitro cytotoxicity was determined against UACC-62 human melanoma cell line using NCI screen; format: functional, cell-based
[46] = tested on: HOP-18; experiment: In vitro cytotoxicity was determined against HOP-18 human non-small cell lung carcinoma cell line using NCI screen; format: functional, cell-based
[47] = tested on: HOP-19; experiment: In vitro cytotoxicity was determined against HOP-19 human non-small cell lung carcinoma cell line using NCI screen; format: functional, cell-based
[48] = tested on: SK-MEL-2; experiment: In vitro cytotoxicity was determined against SK-MEL-2 human melanoma cell line using NCI screen; format: functional, cell-based
[49] = tested on: SN12C; experiment: as §2; format: functional, cell-based; remark: listed apart in the source
[50] = tested on: SK-OV-3; experiment: In vitro cytotoxicity was determined against SKOV-3 human ovarian cell line using NCI screen; format: functional, cell-based
[51] = tested on: SF-295; experiment: In vitro cytotoxicity was determined against SF-295, U251, SNB19 human CNS tumor cell line using NCI screen; format: functional, cell-based
[52] = tested on: COLO 205; experiment: In vitro cytotoxicity was determined against COLO-205 human colon tumor cell line using NCI screen; format: functional, cell-based

Structure (SMILES): O=S(=O)(CCCl)c1ccccc1
- half-life [1]: > 96 h
- k' [2]: < 0.00012 min⁻¹
- IC50 [3]: 2.25 µM
- IC50 [4]: 2.3 µM

Structure (SMILES): ClCC[Se]CCCl
- half-life [1]: 0.004 h

Structure (SMILES): CC[Se](=O)(=O)c1ccccc1
- half-life [1]: 4.67 h
- k' [2]: 0.00248 min⁻¹
- IC50 [3]: 10 µM
- IC50 [4]: 5 µM

Structure (SMILES): CS(=O)(=O)CS(=O)(=O)OCCCl
- half-life [1]: 9.4 h
- k' [2]: 0.00123 min⁻¹
- IC50 [4]: 3 µM

Structure (SMILES): COc1ccc([Se](=O)(=O)CCCl)cc1
- half-life [1]: 9.25 h
- k' [2]: 0.00125 min⁻¹
- IC50 [3]: 0.14 µM
- IC50 [4]: 0.36 µM

Structure (SMILES): O=[Se](=O)(CCCl)c1ccccc1
- IC50 [5]: 7.8 µM
- IC50 [6]: 4.6 µM
- half-life [1]: 8.37 h
- k' [2]: 0.00138 min⁻¹
- IC50 [7]: 0.45 µM
- IC50 [8]: 2.2 µM
- IC50 [3]: 0.15 µM
- IC50 [9]: 0.45 µM
- IC50 [10]: 1.2 µM
- IC50 [11]: 2.3 µM
- IC50 [12]: 7.8 µM
- IC50 [13]: 2.3 µM
- IC50 [14]: 4.3 µM
- IC50 [15]: 2.3 µM
- IC50 [16]: 4.3 µM
- IC50 [17]: 1.9 µM
- IC50 [18]: 4.3 µM
- IC50 [19]: 2.3 µM
- IC50 [20]: 0.9 µM
- IC50 [21]: 2.3 µM
- IC50 [22]: 0.45 µM
- IC50 [23]: 3.7 µM
- IC50 [24]: 2.3 µM
- IC50 [25]: 3.7 µM
- IC50 [4]: 0.55 µM
- IC50 [26]: 3.7 µM
- IC50 [27]: > 4 µM
- IC50 [28]: 0.45 µM
- IC50 [29]: 7.8 µM
- IC50 [30]: > 4 µM
- IC50 [31]: 0.45 µM
- IC50 [32]: 6 µM
- IC50 [33]: 6 µM
- IC50 [34]: 6 µM
- IC50 [35]: 6 µM
- IC50 [36]: 4.6 µM
- IC50 [37]: 3.7 µM
- IC50 [38]: 0.06 µM
- IC50 [39]: 0.15 µM
- IC50 [40]: 3.7 µM
- IC50 [41]: 6 µM
- IC50 [42]: 4.6 µM
- IC50 [43]: 6 µM
- IC50 [44]: 3.7 µM
- IC50 [45]: 3.7 µM
- IC50 [46]: 4.3 µM
- IC50 [47]: 4.3 µM
- IC50 [48]: 3.7 µM
- IC50 [49]: 4.6 µM
- IC50 [50]: 7.8 µM
- IC50 [51]: 6 µM
- IC50 [52]: 2.3 µM

Structure (SMILES): O=[N+]([O-])c1ccc([Se](=O)(=O)CCCl)cc1
- half-life [1]: 1.08 h
- k' [2]: 0.0104 min⁻¹
- IC50 [3]: 0.4 µM
- IC50 [4]: 0.9 µM

Structure (SMILES): CS(=O)(=O)OCCC[Se](=O)(=O)c1ccccc1
- half-life [1]: 9.55 h
- k' [2]: 0.00121 min⁻¹
- IC50 [3]: 0.9 µM
- IC50 [4]: 1.2 µM

Structure (SMILES): ClCC[Se]c1ccccc1
- half-life [1]: 0.031 h

Structure (SMILES): O=[Se](O)c1ccccc1 [BENZENE SELENOIC ACID]
- IC50 [4]: 3 µM

Structure (SMILES): O=C(O)CCCc1ccc(N(CCCl)CCCl)cc1 [CHLORAMBUCIL]
- half-life [1]: 7.75 h
- k' [2]: 0.00149 min⁻¹
